# In ChEMBL document CHEMBL3352362, “Discovery of a novel, first-in-class, orally bioavailable azaindole inhibitor (VX-787) of influenza PB2” (J Med Chem, 2014):
# What was measured:
# [1] = test system: Influenza A virus; experiment: Antiviral activity against Influenza A virus (A/Puerto Rico/8/1934(H1N1)) infected in MDCK cells assessed as cell protection after 72 hrs by cytopathic effect assay; assay type: functional, organism-based
# How it was run: (§1)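 MDCK cells incubated with test compound and influenza A virus for 72 h (3-day CPE format). Cell viability read by an ATP end point. EC50 is the concentration giving 50% cell protection; mean of N = 3 or greater.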
# [2] = test system: Influenza A virus; experiment: Antiviral activity against Influenza A virus (A/Puerto Rico/8/1934(H1N1)) infected in cells assessed as reduction in multiplication of virus-specific RNA molecules using branched-chain DNA; assay type: functional
# How it was run: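 Viral RNA replication in infected cells quantified by the bDNA QuantiGene method with strand-specific probes for positive- or negative-strand RNA. EC90 is the compound concentration giving viral RNA levels equal to 10% of control wells.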
# [3] = Clearance in rat at 3 mg/kg, iv; assay type: ADME, organism-based; parameters: dose 3 mg/kg, route intravenous; conditions: in vivo
# [4] = Cmax in rat at 3 mg/kg, po; assay type: ADME, organism-based; parameters: dose 3 mg/kg, route oral; conditions: in vivo
# [5] = AUC in rat at 3 mg/kg, po; assay type: ADME, organism-based; parameters: dose 3 mg/kg, route oral; conditions: plasma
# [6] = biological target: Polymerase basic protein 2 (Influenza A virus (strain A/Puerto Rico/8/1934 H1N1), UniProt P03428); experiment: Binding affinity to influenza A virus (A/Puerto Rico/8/1934(H1N1)) PB2 by competition binding fluorescence polarization (FP) assay
# How it was run: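 Fluorescence polarization competition binding assay measuring affinity for the cap-binding domain of the PB2 subunit.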
# [7] = AUC in mouse at 30 mg/kg; assay type: ADME, organism-based; parameters: dose 30 mg/kg; conditions: plasma
# [8] = Half life in rat at 3 mg/kg, iv; assay type: ADME, organism-based; parameters: dose 3 mg/kg, route intravenous; conditions: in vivo
# [9] = Cmax in mouse at 30 mg/kg; assay type: ADME, organism-based; parameters: dose 30 mg/kg; conditions: in vivo
# [10] = Oral bioavailability in rat at 3 mg/kg; assay type: ADME, organism-based; conditions: in vivo
# [11] = test system: Influenza A virus; experiment: Antiviral activity against Influenza A virus A/Puerto Rico/8/34 infected in BALB/c mouse assessed as body weight loss at 10 mg/kg bid treated after 48 hrs of infection for 10 days; assay type: functional; conditions: A/Puerto Rico/8/1934(H1N1)
# How it was run: (§2)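 Male BALB/c mice, 8 per study, inoculated intranasally with mouse-adapted A/PR/8/34 at 5e3 TCID50/mouse. Twice-daily treatment began 48 h after infection. Survival and body weight were followed.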
# [12] = biological target: T1, Adenosine receptor A1 (Homo sapiens) (UniProt P30542); experiment: Inhibition of human adenosine A1 receptor at 10 uM relative to control
# T1 sequence (whole entry): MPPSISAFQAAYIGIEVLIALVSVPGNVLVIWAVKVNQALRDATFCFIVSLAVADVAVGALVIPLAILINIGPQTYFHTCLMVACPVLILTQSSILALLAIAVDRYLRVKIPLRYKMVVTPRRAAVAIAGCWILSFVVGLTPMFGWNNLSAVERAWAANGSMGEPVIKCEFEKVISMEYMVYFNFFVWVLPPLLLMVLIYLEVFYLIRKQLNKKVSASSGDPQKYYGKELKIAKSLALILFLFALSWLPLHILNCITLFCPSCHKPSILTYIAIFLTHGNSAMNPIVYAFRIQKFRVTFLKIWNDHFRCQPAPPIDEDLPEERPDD
# How it was run: (§3)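 Competitive binding panel of 68 receptors, ion channels and other targets, run at 10 μM compound; percent inhibition reported.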
# [13] = Antiviral activity against Influenza A virus A/New York/18/2009 infected in MDCK cells assessed as cell protection after 3 days by cytopathic effect assay; assay type: functional, cell-based, Influenza A virus (A/New York/18/2009(H1N1)); conditions: 72 h; how it was run: as §1
# [14] = Inhibition of CYP450 (unknown origin) at > 30 uM; assay type: ADME; conditions: human
# [15] = Antiviral activity against Influenza A virus A/Mexico/4108/2009 infected in MDCK cells assessed as cell protection after 3 days by cytopathic effect assay; assay type: functional, cell-based, Influenza A virus (A/Mexico/4108/2009(H1N1)); conditions: 72 h; how it was run: as §1
# [16] = biological target: Adenosine receptor A2a (Homo sapiens) (UniProt P29274); experiment: Inhibition of human adenosine A2A receptor at 10 uM relative to control; how it was run: as §3
# [17] = test system: Influenza A virus; experiment: Antiviral activity against Influenza A virus A/Puerto Rico/8/34 infected in BALB/c mouse assessed as body weight loss at 3 mg/kg bid treated after 48 hrs of infection for 10 days; assay type: functional; conditions: A/Puerto Rico/8/1934(H1N1); how it was run: as §2
# [18] = test system: Influenza A virus; experiment: Antiviral activity against Influenza A virus A/Puerto Rico/8/34 infected in BALB/c mouse assessed as body weight loss at 30 mg/kg bid treated after 48 hrs of infection for 10 days; assay type: functional; conditions: A/Puerto Rico/8/1934(H1N1); how it was run: as §2
# [19] = Antiviral activity against Influenza A virus A/Texas/48/2009 infected in MDCK cells assessed as cell protection after 3 days by cytopathic effect assay; assay type: functional, cell-based, Influenza A virus (A/Texas/48/2009(H1N1)); conditions: 72 h; how it was run: as §1
# [20] = test system: Influenza A virus; experiment: Antiviral activity against Influenza A virus A/Puerto Rico/8/34 infected in MDCK cells assessed as cell protection after 3 days by cytopathic effect assay; assay type: functional, organism-based; conditions: A/Puerto Rico/8/1934(H1N1), 72 h; how it was run: as §1
# [21] = Antiviral activity against Influenza A virus A/California/07/2009 infected in MDCK cells assessed as cell protection after 3 days by cytopathic effect assay; assay type: functional, cell-based, Influenza A virus (A/California/07/2009(H1N1)); conditions: 72 h; how it was run: as §1
# [22] = Antiviral activity against Influenza A virus A/Viet Nam/1203/2004(H5N1) infected in MDCK cells assessed as cell protection after 3 days by cytopathic effect assay; assay type: functional, cell-based; conditions: 72 h; how it was run: as §1
# [23] = biological target: Voltage-gated inwardly rectifying potassium channel KCNH2 (Homo sapiens, UniProt Q12809); experiment: Inhibition of human ERG at > 30 uM relative to control
# How it was run: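 hERG tested by manual patch clamp.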
# [24] = biological target: Glycogen synthase kinase-3 beta (Homo sapiens, UniProt P49841); experiment: Inhibition of GSK3beta (unknown origin)
# [25] = test system: Influenza A virus; experiment: Antiviral activity against Influenza A virus A/Puerto Rico/8/34 infected in BALB/c mouse assessed as mouse survival at 1 to 10 mg/kg bid treated after 48 hrs of infection for 10 days; assay type: functional, A/Puerto Rico/8/1934(H1N1); conditions: dose mg/kg 1-10; how it was run: as §2
# [26] = Antiviral activity against Influenza A virus A/Georgia/20/2006 infected in MDCK cells assessed as cell protection after 3 days by cytopathic effect assay; assay type: functional, cell-based, Influenza A virus (A/Georgia/20/2006(H1N1)); conditions: 72 h; how it was run: as §1
# [27] = test system: Influenza A virus; experiment: Antiviral activity against Influenza A virus A/Puerto Rico/8/34 infected in BALB/c mouse assessed as body weight loss at 1 mg/kg bid treated after 48 hrs of infection for 10 days; assay type: functional; conditions: A/Puerto Rico/8/1934(H1N1); how it was run: as §2
# Chain of Polymerase basic protein 2 (P03428 whole entry, the tested form may be a part): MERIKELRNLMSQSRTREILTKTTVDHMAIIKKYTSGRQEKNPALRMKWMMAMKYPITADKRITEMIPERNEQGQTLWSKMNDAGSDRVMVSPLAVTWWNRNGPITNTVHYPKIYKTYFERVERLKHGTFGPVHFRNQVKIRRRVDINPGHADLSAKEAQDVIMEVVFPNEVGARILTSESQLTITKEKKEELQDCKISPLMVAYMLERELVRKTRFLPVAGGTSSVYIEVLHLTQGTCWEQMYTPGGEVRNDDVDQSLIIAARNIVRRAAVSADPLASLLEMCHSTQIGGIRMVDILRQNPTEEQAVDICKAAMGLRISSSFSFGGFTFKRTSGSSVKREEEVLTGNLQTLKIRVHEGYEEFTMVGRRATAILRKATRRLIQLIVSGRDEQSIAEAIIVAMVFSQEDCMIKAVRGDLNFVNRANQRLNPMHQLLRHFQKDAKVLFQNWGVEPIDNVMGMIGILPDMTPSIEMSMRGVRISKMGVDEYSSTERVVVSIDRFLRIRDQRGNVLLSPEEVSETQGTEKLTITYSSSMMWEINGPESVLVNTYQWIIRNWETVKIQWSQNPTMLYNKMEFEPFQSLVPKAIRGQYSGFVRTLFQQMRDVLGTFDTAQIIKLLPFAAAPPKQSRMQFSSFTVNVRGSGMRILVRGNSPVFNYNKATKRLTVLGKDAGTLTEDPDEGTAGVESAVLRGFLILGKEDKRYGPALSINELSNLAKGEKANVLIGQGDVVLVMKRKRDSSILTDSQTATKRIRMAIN
# Chain of Glycogen synthase kinase-3 beta (P49841 whole entry): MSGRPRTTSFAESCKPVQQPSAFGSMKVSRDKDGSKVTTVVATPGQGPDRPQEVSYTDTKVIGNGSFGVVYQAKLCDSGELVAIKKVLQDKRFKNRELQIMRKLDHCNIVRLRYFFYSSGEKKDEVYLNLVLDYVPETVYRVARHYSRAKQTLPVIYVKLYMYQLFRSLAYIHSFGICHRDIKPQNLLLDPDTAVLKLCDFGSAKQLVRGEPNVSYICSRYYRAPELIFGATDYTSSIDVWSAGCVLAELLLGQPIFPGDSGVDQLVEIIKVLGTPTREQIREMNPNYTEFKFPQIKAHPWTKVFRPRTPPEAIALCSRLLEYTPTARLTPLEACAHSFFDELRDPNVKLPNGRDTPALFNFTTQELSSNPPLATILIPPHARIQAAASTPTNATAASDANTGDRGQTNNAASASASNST
# Chain of Voltage-gated inwardly rectifying potassium channel KCNH2 (Q12809 whole entry): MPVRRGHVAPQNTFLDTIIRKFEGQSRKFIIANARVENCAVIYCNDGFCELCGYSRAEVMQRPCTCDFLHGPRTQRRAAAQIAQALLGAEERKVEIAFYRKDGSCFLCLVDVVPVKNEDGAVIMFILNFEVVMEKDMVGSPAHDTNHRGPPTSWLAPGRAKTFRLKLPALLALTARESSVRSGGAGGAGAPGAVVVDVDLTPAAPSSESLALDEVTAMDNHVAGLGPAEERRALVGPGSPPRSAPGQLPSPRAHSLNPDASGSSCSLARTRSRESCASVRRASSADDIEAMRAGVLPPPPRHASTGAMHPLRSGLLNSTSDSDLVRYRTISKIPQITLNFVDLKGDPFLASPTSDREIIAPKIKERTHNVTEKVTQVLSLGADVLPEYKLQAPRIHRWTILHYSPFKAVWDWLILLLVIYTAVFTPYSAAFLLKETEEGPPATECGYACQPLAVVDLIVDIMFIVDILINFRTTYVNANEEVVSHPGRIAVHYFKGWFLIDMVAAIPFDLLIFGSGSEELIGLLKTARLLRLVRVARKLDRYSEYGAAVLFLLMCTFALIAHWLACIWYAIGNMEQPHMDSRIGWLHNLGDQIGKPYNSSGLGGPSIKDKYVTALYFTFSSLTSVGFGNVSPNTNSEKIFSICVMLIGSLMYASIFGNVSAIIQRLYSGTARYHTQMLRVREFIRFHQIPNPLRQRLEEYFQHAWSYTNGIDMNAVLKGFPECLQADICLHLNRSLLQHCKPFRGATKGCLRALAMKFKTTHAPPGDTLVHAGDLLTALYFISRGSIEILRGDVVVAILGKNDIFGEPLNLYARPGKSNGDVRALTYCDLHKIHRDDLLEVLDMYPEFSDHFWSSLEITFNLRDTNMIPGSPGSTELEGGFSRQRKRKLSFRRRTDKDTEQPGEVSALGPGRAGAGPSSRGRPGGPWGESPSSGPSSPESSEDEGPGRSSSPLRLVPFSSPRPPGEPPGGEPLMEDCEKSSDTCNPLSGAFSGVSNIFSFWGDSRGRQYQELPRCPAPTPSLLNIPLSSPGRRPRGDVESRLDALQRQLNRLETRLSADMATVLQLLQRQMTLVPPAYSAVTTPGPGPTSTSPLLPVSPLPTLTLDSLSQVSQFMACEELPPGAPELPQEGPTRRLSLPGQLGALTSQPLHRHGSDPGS
# Chain of Adenosine receptor A2a (Homo sapiens) (P29274 whole entry): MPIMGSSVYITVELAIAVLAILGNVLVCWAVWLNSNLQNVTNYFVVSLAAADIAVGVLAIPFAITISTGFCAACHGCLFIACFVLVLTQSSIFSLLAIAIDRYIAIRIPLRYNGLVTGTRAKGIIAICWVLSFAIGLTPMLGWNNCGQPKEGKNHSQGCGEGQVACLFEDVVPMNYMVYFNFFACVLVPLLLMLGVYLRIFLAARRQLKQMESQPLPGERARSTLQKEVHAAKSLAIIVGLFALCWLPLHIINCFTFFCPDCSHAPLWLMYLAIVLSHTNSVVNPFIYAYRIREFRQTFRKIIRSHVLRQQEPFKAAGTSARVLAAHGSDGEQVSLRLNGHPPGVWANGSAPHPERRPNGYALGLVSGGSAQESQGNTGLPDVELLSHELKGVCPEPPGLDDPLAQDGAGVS
Structure (SMILES),EC50 [1],EC90 [2],clearance [3],Cmax [4],AUC [5],Kd [6],AUC [7],half-life [8],Cmax [9],bioavailability [10],further results
O=C(N[C@@H]1CCC[C@H](Nc2nc(-c3c[nH]c4ncc(C(F)(F)F)cc34)ncc2F)C1)N1CCOCC1,3 nM,3 nM,81 mL/min/kg,,,,,,,,
Cc1cnc2[nH]cc(-c3ncc(F)c(N[C@H]4CCC[C@@H](NC(=O)N5CCOCC5)C4)n3)c2c1,10 nM,13 nM,78 mL/min/kg,,,,,,,,
O=C(N[C@@H]1CCC[C@H](Nc2nc(-c3c[nH]c4ncc(F)cc34)ncc2F)C1)N1CCOCC1,4 nM,12 nM,22 mL/min/kg,200 ng/mL,1100 ng·h/mL,400 nM,180000 ng·h/mL,1.7 h,18200 ng/mL,46%,
NC(=O)CN1CCC[C@H](Nc2nc(-c3c[nH]c4ncc(Cl)cc34)ncc2F)C1,81 nM,20 nM,182 mL/min/kg,,,80 nM,,,,,
O=C(N[C@@H]1CCC[C@H](Nc2nc(-c3c[nH]c4ncc(Cl)cc34)ncc2F)C1)N1CCOCC1,2 nM,5 nM,59 mL/min/kg,,,500 nM,,,,,
O=C(O)[C@H]1CCCC[C@@H]1Nc1nc(-c2c[nH]c3ncc(Cl)cc23)ncc1F (racemic),134 nM,187 nM,16 mL/min/kg,30 ng/mL,200 ng·h/mL,< 2 nM,,1 h,,7%,
O=C(O)[C@H]1C2CCC(CC2)[C@@H]1Nc1nc(-c2c[nH]c3ncc(Cl)cc23)ncc1F,1 nM,1 nM,32 mL/min/kg,30 ng/mL,300 ng·h/mL,< 5 nM,10000 ng·h/mL,3.9 h,3700 ng/mL,24%,
Cn1cncc1C(=O)N[C@@H]1CCC[C@H](Nc2nc(-c3c[nH]c4ncc(F)cc34)ncc2F)C1,2 nM,5 nM,22 mL/min/kg,600 ng/mL,3700 ng·h/mL,90 nM,19000 ng·h/mL,2 h,13000 ng/mL,100%,
C[C@]1(C(=O)O)CCCC[C@@H]1Nc1nc(-c2c[nH]c3ncc(Cl)cc23)ncc1F (racemic),11 nM,59 nM,24 mL/min/kg,200 ng/mL,2200 ng·h/mL,< 2 nM,2400 ng·h/mL,3.2 h,1300 ng/mL,82%,
OC[C@H](O)CN1CCC[C@H](Nc2nc(-c3c[nH]c4ncc(Cl)cc34)ncc2F)C1,270 nM,360 nM,56 mL/min/kg,,,400 nM,6500 ng·h/mL,2.3 h,1200 ng/mL,,
O=C(O)[C@H]1C2CCC(CC2)[C@@H]1Nc1nc(-c2c[nH]c3ncc(F)cc23)ncc1F [PIMODIVIR],,,26 mL/min/kg,80 ng/mL,500 ng·h/mL,,22000 ng·h/mL,3.5 h,18000 ng/mL,26%,inhibition in vivo at 10 mg/kg [11]: 7.1%; inhibition [12]: 96%; EC50 [13]: 0.59 nM; inhibition (INH) [14]: Not Active; EC50 [15]: 2.7 nM; inhibition [16]: 62%; inhibition in vivo at 3 mg/kg [17]: 10.9%; inhibition in vivo at 30 mg/kg [18]: 30%; EC50 [19]: 2.8 nM; EC50 [20]: 0.32 nM; EC50 [21]: 1.8 nM; EC50 [22]: < 0.15 nM; inhibition (INH) [23]: Not Active; Ki [24]: 1600 nM; Survival [25]: 100%; EC50 [26]: 2.6 nM; inhibition in vivo at 1 mg/kg [27]: 22.5%
COCCC(=O)N1CCC[C@H](Nc2nc(-c3c[nH]c4ncc(Cl)cc34)ncc2F)C1,13 nM,320 nM,88 mL/min/kg,,,100 nM,,0.7 h,,,
CS(=O)(=O)N1CCCC[C@@H]1CNc1nc(-c2c[nH]c3ncc(Cl)cc23)ncc1F,660 nM,540 nM,152 mL/min/kg,,,100 nM,,0.4 h,,,
NC12CC3CC(CC(C3)C1)C2 [AMANTADINE],,,,,,,,,,,EC50 [13]: > 10000 nM; EC50 [15]: > 10000 nM; EC50 [19]: > 10000 nM; EC50 [20]: > 10000 nM; EC50 [21]: > 10000 nM; EC50 [26]: > 10000 nM
